Measurements taken from ChEMBL document CHEMBL1122082, “Alkaline phosphatase inhibition by a series of pyrido[2,1-b]quinazolines: A possible relationship with cromolyn-like antiallergy activity” (J Med Chem, 1982).
Calls of active or inactive are those of the source. The calls are words filed in the database; no cut-off is given here.

Species: Rattus norvegicus
Test: Dose required for 50% inhibition of rat passive cutaneous anaphylaxis model
Format: functional
Conditions: not given
Outline: (§1)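 Antiserum dilutions were injected intradermally on the back. 48 h later rats got an i.v. challenge of 1 mg ovalbumin with 0.25% Evans blue in 1 mL saline, with compound dissolved in it, using slight-excess NaHCO3 if needed.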

Structure (SMILES)	ED50 [mg/kg]
Cc1ccc2nc3ccc(C(=O)O)cn3c(=O)c2c1	0.05
O=C(O)c1ccc2nc3ccc(O)cc3c(=O)n2c1	0.05
COc1ccc2nc3ccc(C(=O)O)cn3c(=O)c2c1	0.05
O=C(O)c1ccc2nc3cc4ccccc4cc3c(=O)n2c1	0.1
COc1cc2nc3ccc(C(=O)O)cn3c(=O)c2cc1OC	0.05
O=C(O)c1ccc2nc3ccccc3c(=O)n2c1	0.5
COc1ccc2nc3ccc(-c4nn[nH]n4)cn3c(=O)c2c1	0.03
COc1ccc2c(=O)n3cc(-c4nn[nH]n4)ccc3nc2c1	0.5

Test system: Rattus norvegicus
Test: Percent inhibition of rat passive cutaneous anaphylaxis model after intravenous administration of the 0.5 mg/kg
Format: functional
Conditions: not given
Outline: as §1

Structure (SMILES)	inhibition in vivo at 0.5 mg/kg [%]
O=c1c2ccccc2nc2ccc(-c3nn[nH]n3)cn12	68
COc1cc2nc3ccc(-c4nn[nH]n4)cn3c(=O)c2cc1OC	100
Cc1ccc2nc3ccc(-c4nn[nH]n4)cn3c(=O)c2c1	100
O=c1c2cc3ccccc3cc2nc2ccc(-c3nn[nH]n3)cn12	100
O=C(O)c1ccn2c(=O)c3ccccc3nc2c1	26

Test system: Rattus norvegicus
Test: Percent inhibition of rat passive cutaneous anaphylaxis model after intravenous administration of the 0.5 mg/kg; IA is Inactive
Format: functional, organism-based
Set-up: dose 0.5 mg/kg
Conditions: at 0.5 mg/kg
Outline: as §1

Structure (SMILES)	inhibition
O=C(O)c1cccn2c(=O)c3ccccc3nc12	inactive
O=C(O)c1cccn2c(=O)c3cc4ccccc4cc3nc12	inactive
O=C(O)c1ccc2nccc(=O)n2c1	inactive
O=C(O)C1=CN2CC3=C(CCCC3)N=C2C=C1	inactive
